The source made the active and inactive calls. No cut-off for these calls is given here.
Key:
MDM [1] = experiment: Inhibition of Vpu ion channel in 0.05 MOI HIV1 Ba-L chronically infected in 10-14 days differentiated human MDM cells assessed as viral inhibition after 5 days post treatment relative to control; type: cell-based; settings: Human immunodeficiency virus 1
Method in brief: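 Chronic infection model: MDM were incubated with HIV-1 Ba-L for 3 h and left 7 days unwashed, then washed three times and given a single 10 μM dose (DMSO control). Supernatants were sampled routinely for RT activity. In the washout arm, compound was removed and cells kept drug-free for an additional 20 days.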

[2] = tested on: Human immunodeficiency virus 2; experiment: Antiviral activity against 0.05 MOI HIV2 cytopathic strain chronically infected in 7-14 days differentiated human MDM cells assessed as viral inhibition measured after 7 days; type: functional
Method in brief: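 Day 14 MDM from three seronegative donors were infected at MOI 0.05 for 7 days, then washed free of extracellular virus. Cultures then ran a further 7 days with or without 10 μM BIT225, from day 21. Day 28 supernatants were assayed by RT activity ELISA. Percent inhibition was taken versus untreated controls, as mean of three donors.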

MDM [3] = experiment: Inhibition of Vpu ion channel in 0.001 to 3 MOI HIV1 Ba-L infected in 7-14 days differentiated human MDM cells assessed as virus inhibition rate measured after 7 days; type: cell-based; settings: Human immunodeficiency virus 1
Method in brief: (§1)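 MDM differentiated for 7, 10 or 14 days were infected with HIV-1 Ba-L across a range of MOIs, washed three times with PBS and cultured 7 days with 10 μM compound or equal-volume DMSO. On day 7 postinfection, supernatant RT activity was measured (and infectivity on TZM-bl cells). Cell lysates went to real-time PCR for LTR-gag DNA, normalised to albumin copies.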

[4] = Cytotoxicity against human MDM cells assessed as cell viability at 0 to 10 uM by MTT assay; type: cell-based; settings: read-out: Activity
Method in brief: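 Infected day 14 MDM were exposed to compound, up to 10 μM in parallel antiviral assays or extended to 1,000 μM for TC50. On day 7, half the medium was removed and 100 μg MTT added per well for 5 h at 37°C. Formazan was dissolved in acidified isopropanol with 10% Triton X-100 and A560 read. Viability was expressed vs DMSO controls; TC50 by nonlinear regression (n = 3).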

MDM [5] = experiment: Inhibition of Vpu ion channel in 0.001 MOI HIV1 Ba-L infected in 14 days differentiated human MDM cells assessed as viral inhibition by TZM-bl infectivity assay; type: cell-based; settings: Human immunodeficiency virus 1; method in brief: as §1
[6] = tested on: Human immunodeficiency virus 1; experiment: Antiviral activity against HIV1 Ba-L in human MDM assessed as inhibition integration of virus to host cell genome at 0.3125 to 10 uM; type: functional, organism-based
MDM [7] = experiment: Inhibition of Vpu ion channel in 0.01 MOI HIV1 Ba-L infected in 14 days differentiated human MDM cells assessed as number of gag copy; type: cell-based; settings: Human immunodeficiency virus 1; method in brief: as §1
[8] = Selectivity index, ratio of TC50 for human MDM cells to EC50 for HIV1 1064.52 infected in human MDM cells; type: toxicity, cell-based; settings: read-out: Selectivity Index
[9] = Selectivity index, ratio of TC50 for human MDM cells to EC50 for HIV1 G-92NG003-G3 infected in human MDM cells; type: toxicity, cell-based; settings: read-out: Selectivity Index
PBMC [10] = experiment: Inhibition of Vpu ion channel in 0.05 MOI HIV1 NL4-3 infected in human PBMC cells assessed as viral inhibition measured after 7 days by […]; settings: Human immunodeficiency virus 1
[11] = Inhibition of Vpu ion channel in HIV1 1064.52 in human MDM assessed as inhibition of vrius release; parameters: species or system Human immunodeficiency virus 1
[12] = biological target: Protease (Human immunodeficiency virus 1) (UniProt Q9YQ12); experiment: Inhibition of HIV1 protease assessed as substrate cleavage at 100 uM by cell free assay
Sequence of Protease (Human immunodeficiency virus 1) (Q9YQ12 as listed by the source): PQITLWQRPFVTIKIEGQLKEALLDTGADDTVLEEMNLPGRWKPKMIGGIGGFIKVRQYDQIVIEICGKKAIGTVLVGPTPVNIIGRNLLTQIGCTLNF
Method in brief: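 Cell-free fluorometric protease assay: compound (1–100 μM) was premixed with 2 μM quenched HIV-1 protease substrate 1. Background fluorescence (ex 340/em 490 nm) was read every 5 s for 5 min. HIV-1 protease was then added at 1.5% and cleavage followed for a further 5 min. LPV and EFV served as controls.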

MDM [13] = experiment: Inhibition of Vpu ion channel in 0.05 MOI HIV1 Ba-L infected in 14 days differentiated human MDM cells assessed as number of gag copy; type: cell-based; settings: Human immunodeficiency virus 1; method in brief: as §1
[14] = Selectivity index, ratio of TC50 for human MDM cells to EC50 for HIV1 92TH001 infected in human MDM cells; type: toxicity, cell-based; settings: read-out: Selectivity Index
[15] = Selectivity index, ratio of TC50 for human MDM cells to EC50 for HIV1 92UG029 infected in human MDM cells; type: toxicity, cell-based; settings: read-out: Selectivity Index
[16] = tested on: Human immunodeficiency virus 1; experiment: Antiviral activity against HIV1 Ba-L in human MDM assessed as inhibition integration of virus to host cell genome at 10 nM; type: functional, organism-based
[17] = tested on: Human immunodeficiency virus 1; experiment: Antiviral activity against HIV1 Ba-L in 14 days differentiated human MDM assessed as decrease in intracellular p24 level at 10 uM after 7 days by Western blot analysis; type: functional, organism-based
Method in brief: (§2)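 Day 14 MDM were chronically infected with HIV-1 Ba-L, then given 10 μM compound or DMSO and harvested on day 28. Lysates with equal total protein (checked by β-actin) were run on a 10% polyacrylamide gel and blotted to nitrocellulose. Blots were probed with HIV-1-seropositive human serum, then HRP anti-human IgG.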

PBMC [18] = experiment: Inhibition of Vpu ion channel in 0.05 MOI HIV1 NL4-3 infected in human PBMC cells assessed as viral inhibition measured at 5 uM after 7 days by […]; settings: Human immunodeficiency virus 1
[19] = Inhibition of Vpu ion channel in HIV1 MDR3761 in human MDM assessed as inhibition of vrius release; parameters: species or system Human immunodeficiency virus 1
[20] = Inhibition of Vpu ion channel in HIV1 92TH001 in human MDM assessed as inhibition of vrius release; parameters: species or system Human immunodeficiency virus 1
PBMC [21] = experiment: Inhibition of Vpu ion channel in 0.05 MOI HIV1 NL4-3 infected in human PBMC cells assessed as viral inhibition measured at 10 uM after 7 days by […]; settings: Human immunodeficiency virus 1
[22] = tested on: Human immunodeficiency virus 1; experiment: Antiviral activity against HIV1 Ba-L in 14 days differentiated human MDM assessed as decrease in intracellular viral protein at 10 uM after 7 days by Western blot analysis; type: functional, organism-based; method in brief: as §2
[23] = tested on: Human immunodeficiency virus 1; experiment: Antiviral activity against HIV1 Ba-L in human MDM assessed as inhibition integration of virus to host cell genome at 10 nM by RT assay; type: functional; settings: Human immunodeficiency virus 1, Ba-L
MDM [24] = experiment: Inhibition of Vpu ion channel in 0.001 MOI HIV1 Ba-L infected in 10 days differentiated human MDM cells assessed as viral inhibition by TZM-bl infectivity assay; type: cell-based; settings: Human immunodeficiency virus 1; method in brief: as §1
MDM [25] = experiment: Inhibition of Vpu ion channel in 0.01 MOI HIV1 Ba-L infected in 10 days differentiated human MDM cells assessed as number of gag copy; type: cell-based; settings: Human immunodeficiency virus 1; method in brief: as §1
[26] = Inhibition of Vpu ion channel in HIV1 93BR029 in human MDM assessed as inhibition of vrius release; parameters: species or system Human immunodeficiency virus 1

Cn1cc(-c2cccc3cc(C(=O)NC(=N)N)ccc23)cn1
inhibition (MDM [1]): 91.5% | inhibition (INH) [2]: 6.1% | Activity (MDM [3]): Active | viability at up to 10 µM [4]: > 96% | inhibition (MDM [5]): 90.3% | Activity [6]: inactive | Activity (MDM [7]): 98 | selectivity ratio [8]: 61.9 | selectivity ratio [9]: 131 | inhibition (PBMC [10]): 95.8% | EC50 [11]: 2700 nM | Activity [12]: inactive | Activity (MDM [13]): Active | selectivity ratio [14]: 140 | selectivity ratio [15]: 14 | Activity [16]: Active | Activity [17]: Active | inhibition (PBMC [18]): 25.7% | EC50 [19]: 5100 nM | EC50 [20]: 1500 nM | inhibition (PBMC [21]): 56.8% | Activity [22]: inactive | inhibition at 0.01 µM [23]: 99% | inhibition (MDM [24]): 98.1% | Activity (MDM [25]): 1380 | EC50 [26]: 1900 nM

From ChEMBL document CHEMBL1240369, “Antiviral efficacy of the novel compound BIT225 against HIV-1 release from human macrophages” (Antimicrob Agents Chemother, 2010)
